Measured values: PMC8853157 (Medicinal Chemistry Research, 2022)
“Also recorded” adds a separate entry of the source.

Columns and labels:
[1] = molecular target: LFA-1/ICAM-1 (Homo sapiens, UniProt P20701); test: Jurkat T-cell adhesion assay; assay type: cell-based; settings: for LFA-1/ICAM-1 antagonist activity in words / IC50 level in words: Jurkat T-cell adhesion assay; for LFA-1/ICAM-1 antagonist activity in words: compared with Lifitegrast
Outline: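 Jurkat E6-1 cells (RPMI 1640, 5% FBS, 37 °C, 5% CO2) labeled with 8 μM BCECF for 15 min at room temperature. Cells (5 × 10^5/well) preincubated with compound for 30 min at 37 °C, then settled 1 h at 37 °C on recombinant human ICAM-1–Fc-coated wells. Titration 10−10–10−4 M in triplicate lanes. Non-adherent cells washed off; adherent-cell fluorescence read; IC50 by four-parameter logistic regression.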

[2] = tested on: LFA-1/ICAM-1; settings: read-out: previously reported IC50; HUT 78T cells; cited from earlier work
[3] = tested on: dry eye mice model; test: Dry eye mice model, overall effect; assay type: in vivo, C57/BL6 mice; settings: 5% vs 7% (W/V) compound 1b, topical
Outline: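 Female C57/BL6 mice (6–8 weeks, n = 5/group) were kept at RH 15, airflow 2 m/s and 21–23 °C for 14 days, with s.c. scopolamine hydrobromide (0.5 mg/0.2 ml) three times daily. Test compound (5% or 7% W/V) was given as 5 µL drops to both eyes twice daily. Read-outs were fluorescein score summed over five corneal regions, PAS goblet density and TUNEL; 10 eyes/group.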

[4] = tested on: dry eye mice model; test: TUNEL staining of corneal epithelium in dry eye mice model; assay type: in vivo, C57/BL6 mice; settings: for TUNEL positive (Cy3 labeled) cells in cornea, apoptosis: 14 days, vs dry eye model group
Outline: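 Female C57/BL6 mice, 6–8 weeks, n=5/group. Dry eye induced over 14 days. Both eyes received 5 µL drops twice daily: test compound 5% or 7% W/V, vehicle, or 5% reference antagonist. Eyes then excised, OCT-embedded and cut into 6 µm frozen central sagittal sections. Sections TUNEL/DAPI-stained. TUNEL-positive cells counted in the central 200 µm corneal epithelial field at ×400. n=10 eyes/group; mean ± SEM.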

[5] = tested on: dry eye mice model; test: Goblet cell density; assay type: in vivo, C57/BL6 mice; settings: 14 days, vs dry eye model group
Outline: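 Dry eye was induced in female C57/BL6 mice (6–8 weeks, n = 5/group) by RH 15, 2 m/s airflow, 21–23 °C and s.c. scopolamine hydrobromide (0.5 mg/0.2 ml) three times daily for 14 days. Eye drops (5 µL) went to both eyes twice daily. Central frozen sections (6 µm) were PAS-stained, and goblet cells per mm were counted by image analysis. Mean ± SEM, 10 eyes/group.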

LFA-1/ICAM-1 (Homo sapiens, UniProt P20701), sequence (P20701 26-1170): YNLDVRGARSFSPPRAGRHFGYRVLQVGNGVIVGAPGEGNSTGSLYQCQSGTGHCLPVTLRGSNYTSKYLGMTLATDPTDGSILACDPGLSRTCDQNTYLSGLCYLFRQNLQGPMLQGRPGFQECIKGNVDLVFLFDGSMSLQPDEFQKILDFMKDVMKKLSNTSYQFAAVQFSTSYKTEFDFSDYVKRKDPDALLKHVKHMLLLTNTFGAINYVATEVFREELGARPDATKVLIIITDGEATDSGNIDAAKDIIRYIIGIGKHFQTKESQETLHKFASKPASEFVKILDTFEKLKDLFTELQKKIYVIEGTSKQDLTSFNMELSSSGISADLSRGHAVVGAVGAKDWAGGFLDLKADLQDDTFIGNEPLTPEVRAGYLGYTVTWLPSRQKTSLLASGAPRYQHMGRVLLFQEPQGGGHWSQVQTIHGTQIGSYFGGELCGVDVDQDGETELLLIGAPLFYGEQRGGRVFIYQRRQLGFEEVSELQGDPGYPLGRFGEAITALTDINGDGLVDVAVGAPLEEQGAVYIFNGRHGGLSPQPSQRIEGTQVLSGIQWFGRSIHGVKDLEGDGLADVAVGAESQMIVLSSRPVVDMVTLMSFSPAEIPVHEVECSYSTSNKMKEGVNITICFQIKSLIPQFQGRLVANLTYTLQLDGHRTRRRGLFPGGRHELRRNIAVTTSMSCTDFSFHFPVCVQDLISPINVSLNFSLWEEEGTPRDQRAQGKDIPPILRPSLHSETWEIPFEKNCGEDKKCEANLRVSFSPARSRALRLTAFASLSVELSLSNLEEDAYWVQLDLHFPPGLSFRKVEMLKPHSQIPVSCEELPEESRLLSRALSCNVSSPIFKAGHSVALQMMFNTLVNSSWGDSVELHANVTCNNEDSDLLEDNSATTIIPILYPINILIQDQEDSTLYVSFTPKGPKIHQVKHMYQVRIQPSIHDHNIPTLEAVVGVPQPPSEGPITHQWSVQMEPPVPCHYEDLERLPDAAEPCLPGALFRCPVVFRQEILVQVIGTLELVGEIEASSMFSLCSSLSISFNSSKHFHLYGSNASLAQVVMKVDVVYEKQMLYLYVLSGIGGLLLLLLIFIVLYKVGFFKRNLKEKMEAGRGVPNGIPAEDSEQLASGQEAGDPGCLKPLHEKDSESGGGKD
LFA-1/ICAM-1 (Homo sapiens, UniProt P20701), sequence (P05107 23-769 partner): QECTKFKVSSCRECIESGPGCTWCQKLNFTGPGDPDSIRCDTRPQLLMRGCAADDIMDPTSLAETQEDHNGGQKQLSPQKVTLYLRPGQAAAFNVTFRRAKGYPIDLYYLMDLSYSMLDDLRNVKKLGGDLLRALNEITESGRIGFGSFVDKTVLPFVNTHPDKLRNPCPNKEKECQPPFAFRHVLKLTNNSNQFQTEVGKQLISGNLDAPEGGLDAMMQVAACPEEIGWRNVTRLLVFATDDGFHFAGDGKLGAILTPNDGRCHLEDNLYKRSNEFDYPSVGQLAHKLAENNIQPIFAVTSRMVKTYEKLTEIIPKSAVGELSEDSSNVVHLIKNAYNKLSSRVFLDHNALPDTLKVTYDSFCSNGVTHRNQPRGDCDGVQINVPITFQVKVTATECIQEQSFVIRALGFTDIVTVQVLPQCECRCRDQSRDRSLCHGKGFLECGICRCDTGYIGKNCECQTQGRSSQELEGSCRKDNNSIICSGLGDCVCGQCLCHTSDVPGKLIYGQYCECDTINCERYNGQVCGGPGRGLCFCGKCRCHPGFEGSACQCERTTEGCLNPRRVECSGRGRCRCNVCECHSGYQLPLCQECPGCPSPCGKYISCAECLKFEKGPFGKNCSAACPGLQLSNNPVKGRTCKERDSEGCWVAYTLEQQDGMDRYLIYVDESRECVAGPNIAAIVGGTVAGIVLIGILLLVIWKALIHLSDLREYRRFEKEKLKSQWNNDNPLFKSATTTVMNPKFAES

Row | IC50 level in words [1] | SMILES | LFA-1/ICAM-1 antagonist activity in words [1] | other results
1 | – | CS(=O)(=O)c1cccc(C[C@H](NC(=O)c2c(Cl)cc3c(c2Cl)CCN(C(=O)c2ccc4ncnn4c2)C3)C(=O)O)c1 [Compound 1d, (S)-2-(2-([1,2,4]Triazolo[1,5-a]pyridine-6-carbonyl)-5,7-dichloro-1,2,3,4-tetrahydroisoquinoline-6-carboxamido)-3-(3-(methylsulfonyl)phenyl)propanoic acid] | decreased LFA-1/ICAM-1 antagonist activity obviously | –
2 | several micromol levels | CS(=O)(=O)c1cccc(C[C@H](NC(=O)c2c(Cl)cc3c(c2Cl)CCN(C(=O)Cc2ccc4occc4c2)C3)C(=O)O)c1 [Compound 1c, (S)-2-(2-(2-(Benzofuran-5-yl)acetyl)-5,7-dichloro-1,2,3,4-tetrahydroisoquinoline-6-carboxamido)-3-(3-(methylsulfonyl)phenyl)propanoic acid] | certain LFA-1/ICAM-1 antagonist activity | –
3 | several micromol levels | O=C(NC(Cc1ccc2ncccc2c1)C(=O)O)c1c(Cl)cc2c(c1Cl)CCN(C(=O)c1ccc3ccoc3c1)C2 (centres unmarked) [Compound 1f, 2-(2-(Benzofuran-6-carbonyl)-5,7-dichloro-1,2,3,4-tetrahydroisoquinoline-6-carboxamido)-3-(quinolin-6-yl)propanoic acid] | – | –
4 | several micromol levels | O=C1CCc2ccc(CC(NC(=O)c3c(Cl)cc4c(c3Cl)CCN(C(=O)c3ccc5ccoc5c3)C4)C(=O)O)cc2N1 (centres unmarked) [Compound 1h, 2-(2-(Benzofuran-6-carbonyl)-5,7-dichloro-1,2,3,4-tetrahydroisoquinoline-6-carboxamido)-3-(2-oxo-1,2,3,4-tetrahydroquinolin-7-yl)propanoic acid] | – | –
5 | – | O=C(NC(Cc1ccc2c(c1)S(=O)(=O)CC2)C(=O)O)c1c(Cl)cc2c(c1Cl)CCN(C(=O)c1ccc3ccoc3c1)C2 (centres unmarked) [Compound 1g, 2-(2-(Benzofuran-6-carbonyl)-5,7-dichloro-1,2,3,4-tetrahydroisoquinoline-6-carboxamido)-3-(1,1-dioxido-2,3-dihydrobenzo[b]thiophen-6-yl)propanoic acid] | loss of activity | –
6 | – | CS(=O)(=O)c1cccc(C[C@H](NC(=O)c2c(Cl)cc3c(c2Cl)CCN(C(=O)c2ccc4ccoc4c2)C3)C(=O)O)c1 [Lifitegrast, reference compound] | – | IC50 ([1]; IC50, Jurkat T-cell adhesion assay, text and Fig. 3): ~10.5 nM; IC50 [2]: 9 nM
7 | – | C#Cc1cccc(C(=O)N2CCc3c(cc(Cl)c(C(=O)N[C@@H](Cc4cccc(S(C)(=O)=O)c4)C(=O)O)c3Cl)C2)c1 [Compound 1e, (S)-2-(2-(3-Ethynylbenzoyl)-5,7-dichloro-1,2,3,4-tetrahydroisoquinoline-6-carboxamido)-3-(3-(methylsulfonyl)phenyl)propanoic acid] | decreased LFA-1/ICAM-1 antagonist activity obviously | –
8 | – | CS(=O)(=O)c1cccc(C[C@H](NC(=O)c2c(Cl)cc3c(c2Cl)CCN(S(=O)(=O)c2ccc4ccoc4c2)C3)C(=O)O)c1 [Compound 1a, (S)-2-(2-(Benzofuran-6-ylsulfonyl)-5,7-dichloro-1,2,3,4-tetrahydroisoquinoline-6-carboxamido)-3-(3-(methylsulfonyl)phenyl)propanoic acid] | decreased LFA-1/ICAM-1 antagonist activity obviously | –
9 | – | CS(=O)(=O)c1cccc(C[C@H](NC(=O)c2c(Cl)cc3c(c2Cl)CCN(C(=O)NCc2ccc4ccoc4c2)C3)C(=O)O)c1 [Compound 1b, (S)-2-(2-((Benzofuran-6-ylmethyl)carbamoyl)-5,7-dichloro-1,2,3,4-tetrahydroisoquinoline-6-carboxamido)-3-(3-(methylsulfonyl)phenyl)propanoic acid] | certain LFA-1/ICAM-1 antagonist activity | difference in effect between the two concentrations [3]: no statistical difference in the effect between 5% and 7%; TUNEL positive (Cy3 labeled) cells in cornea, apoptosis ([4]; 5% (W/V) compound 1b): markedly decreased; also recorded: protective effect on apoptosis of ocular surface cells; anti-apoptotic effect compared with Lifitegrast treatment group ([4]; 5% or 7% compound 1b vs 5% Lifitegrast): weaker than that of Lifitegrast; TUNEL positive (Cy3 labeled) cells in cornea, apoptosis ([4]; 7% (W/V) compound 1b): markedly decreased; also recorded: protective effect on apoptosis of ocular surface cells; density of goblet cells on conjunctival epithelium ([5]; 5% (W/V) compound 1b): significantly increased the density of goblet cells; also recorded: significantly increased goblet cell density; density of goblet cells on conjunctival epithelium ([5]; 7% (W/V) compound 1b): significantly increased the density of goblet cells; also recorded: significantly increased goblet cell density
